# In ChEMBL document CHEMBL1131103, “Synthesis and biological evaluation of 2-acyl analogues of paclitaxel (Taxol)” (J Med Chem, 1998):
# Experiments:
# [1] = test system: ptx-10/22; test: Relative resistance was measured against human paclitaxel-resistant cell lines; format: functional, cell-based; conditions: 1A9(PTX22)
# [2] = test system: Burkitts lymphoma cell; test: Cytotoxic activity against was measured human Burkitt lymphoma cell lines.; format: functional, cell-based
# Method in brief: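 CA46 Burkitt lymphoma cells in 5.0-mL suspension culture, counted after 24 h at 37 °C under 5% CO₂. IC₅₀ = drug concentration halving the increase in cell number. Highest concentration 100 nM. At least two independent experiments.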
# [3] = test system: Panel ovarian (Carcinoma cell lines); test: Cytotoxic activity was measured against human Ovarian carcinoma cell lines; format: functional, cell-based
# Method in brief: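 Ovarian carcinoma line 1A9, a subclone of A2780, grown as monolayers in 96-well plates for 96 h at 37 °C, 5% CO₂. Cell protein quantitated (Skehan method). IC₅₀ = concentration inhibiting the increase in cell protein by 50%.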
# [4] = organism: Bos taurus; test: Polymerizing activity of tubulin in glutamate against bovine brain tubulin homogenate was measured at 0.8M concentrations; format: functional
# Method in brief: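 Bovine brain tubulin, purified to electrophoretic homogeneity, in 0.8 M monosodium glutamate (from 2 M stock, pH 6.6), room temperature, no GTP. Polymer removed by centrifugation. IC₅₀ = concentration reducing supernatant protein by 50% relative to drug-free control. Maximum 40 µM. At least three independent experiments, or at least two for IC₅₀ over 40 µM.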
# [5] = organism: Bos taurus; test: Polymerizing activity of microtubule protein against the twice cycled microtubule protein; format: functional
# Method in brief: (§1)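 Twice-cycled microtubule protein, stored in liquid nitrogen, at 1.0 mg/mL final in 0.1 M MES, 1 mM EGTA, 0.5 mM MgCl₂, pH 6.6, 37 °C, no GTP. Compound at 2.5, 5.0 and 10 µM. Absorbance read every 10 s and initial linear slopes taken. EC0.01 = interpolated concentration giving an initial slope of 0.01 A unit/min.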
# [6] = test system: Panel colon (Carcinoma cell lines); test: Cytotoxic activity was measured against human colon carcinoma cell lines; format: functional, cell-based
# Method in brief: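 HCT116 colon carcinoma monolayers in 96-well plates, 48 h at 37 °C under 5% CO₂. Cell protein measured. IC₅₀ = concentration giving 50% inhibition of the increase in cell protein.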
# [7] = organism: Bos taurus; test: Polymerizing activity of tubulin in glutamate against bovine brain tubulin homogenate was measured at 0.4 M concentrations; format: functional
# Method in brief: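 Purified, electrophoretically homogeneous bovine brain tubulin assembled at room temperature without GTP or Mg²⁺ in 0.4 M monosodium glutamate (from 2 M stock, pH 6.6). Polymer pelleted by centrifugation. IC₅₀ = drug concentration lowering supernatant protein by 50% versus no-drug control. Up to 40 µM. At least three independent experiments, or at least two where IC₅₀ exceeded 40 µM.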
# [8] = organism: Bos taurus; test: Polymerizing activity of microtubule protein.; format: functional; method in brief: as §1
SMILES,IC50 [4],IC50 [7],relative resistance [1],IC50 [2],IC50 [3],EC0.01 (relative to paclitaxel) [5],IC50 [6],EC0.01 (relative to paclitaxel) [8]
CC(=O)O[C@H]1C(=O)[C@@]2(C)[C@H]([C@H](OC(=O)c3cccc(OC(C)C)c3)[C@]3(O)C[C@H](OC(=O)[C@H](O)[C@@H](NC(=O)c4ccccc4)c4ccccc4)C(C)=C1C3(C)C)[C@]1(OC(C)=O)CO[C@@H]1C[C@@H]2O,> 8.9 relative to paclitaxel,> 1.7 relative to paclitaxel,0.29,1.3 relative to paclitaxel,15 relative to paclitaxel,> 140,17 relative to paclitaxel,–
CC(=O)O[C@H]1C(=O)[C@@]2(C)[C@H]([C@H](OC(=O)c3cccc([N+](=O)[O-])c3)[C@]3(O)C[C@H](OC(=O)[C@H](O)[C@@H](NC(=O)c4ccccc4)c4ccccc4)C(C)=C1C3(C)C)[C@]1(OC(C)=O)CO[C@@H]1C[C@@H]2O,1.6 relative to paclitaxel,> 1.7 relative to paclitaxel,0.76,1 relative to paclitaxel,1.3 relative to paclitaxel,0.69,0.88 relative to paclitaxel,–
COc1ccccc1C(=O)O[C@H]1[C@@H]2[C@]3(OC(C)=O)CO[C@@H]3C[C@H](O)[C@@]2(C)C(=O)[C@H](OC(C)=O)C2=C(C)[C@@H](OC(=O)[C@H](O)[C@@H](NC(=O)c3ccccc3)c3ccccc3)C[C@]1(O)C2(C)C,1.2 relative to paclitaxel,> 1.7 relative to paclitaxel,0.95,0.67 relative to paclitaxel,1.4 relative to paclitaxel,1.5,1.9 relative to paclitaxel,–
CC(=O)O[C@H]1C(=O)[C@@]2(C)[C@H]([C@H](OC(=O)c3cccc(I)c3)[C@]3(O)C[C@H](OC(=O)[C@H](O)[C@@H](NC(=O)c4ccccc4)c4ccccc4)C(C)=C1C3(C)C)[C@]1(OC(C)=O)CO[C@@H]1C[C@@H]2O,3.1 relative to paclitaxel,> 1.7 relative to paclitaxel,0.35,2.3 relative to paclitaxel,1.6 relative to paclitaxel,0.79,0.85 relative to paclitaxel,–

# Further lines, with some results ahead:
IC50 [4],IC50 [7],SMILES,relative resistance [1],IC50 [2],IC50 [3],EC0.01 (relative to paclitaxel) [5],IC50 [6],EC0.01 (relative to paclitaxel) [8]
4 relative to paclitaxel,> 1.7 relative to paclitaxel,CC(=O)O[C@H]1C(=O)[C@@]2(C)[C@H]([C@H](OC(=O)c3cc(N=[N+]=[N-])cc(N=[N+]=[N-])c3)[C@]3(O)C[C@H](OC(=O)[C@H](O)[C@@H](NC(=O)c4ccccc4)c4ccccc4)C(C)=C1C3(C)C)[C@]1(OC(C)=O)CO[C@@H]1C[C@@H]2O,0.4,1 relative to paclitaxel,1.3 relative to paclitaxel,0.67,1.6 relative to paclitaxel,–
3.1 relative to paclitaxel,> 1.7 relative to paclitaxel,CC(=O)O[C@H]1C(=O)[C@@]2(C)[C@H]([C@H](OC(=O)c3ccc(F)c(F)c3)[C@]3(O)C[C@H](OC(=O)[C@H](O)[C@@H](NC(=O)c4ccccc4)c4ccccc4)C(C)=C1C3(C)C)[C@]1(OC(C)=O)CO[C@@H]1C[C@@H]2O,0.57,0.33 relative to paclitaxel,3.4 relative to paclitaxel,2.2,2.7 relative to paclitaxel,–
3.1 relative to paclitaxel,> 1.7 relative to paclitaxel,CC(=O)O[C@H]1C(=O)[C@@]2(C)[C@H]([C@H](OC(=O)c3cc(F)c(F)cc3F)[C@]3(O)C[C@H](OC(=O)[C@H](O)[C@@H](NC(=O)c4ccccc4)c4ccccc4)C(C)=C1C3(C)C)[C@]1(OC(C)=O)CO[C@@H]1C[C@@H]2O,0.48,1 relative to paclitaxel,3.1 relative to paclitaxel,1.5,1.9 relative to paclitaxel,–
4.7 relative to paclitaxel,> 1.7 relative to paclitaxel,CC(=O)O[C@H]1C(=O)[C@@]2(C)[C@H]([C@H](OC(=O)c3cc(F)c(F)c(F)c3)[C@]3(O)C[C@H](OC(=O)[C@H](O)[C@@H](NC(=O)c4ccccc4)c4ccccc4)C(C)=C1C3(C)C)[C@]1(OC(C)=O)CO[C@@H]1C[C@@H]2O,0.62,1.3 relative to paclitaxel,3.2 relative to paclitaxel,1.8,3.4 relative to paclitaxel,–
1.2 relative to paclitaxel,1.4 relative to paclitaxel,CCOc1cccc(C(=O)O[C@H]2[C@@H]3[C@]4(OC(C)=O)CO[C@@H]4C[C@H](O)[C@@]3(C)C(=O)[C@H](OC(C)=O)C3=C(C)[C@@H](OC(=O)[C@H](O)[C@@H](NC(=O)c4ccccc4)c4ccccc4)C[C@]2(O)C3(C)C)c1,0.37,1 relative to paclitaxel,1.7 relative to paclitaxel,–,1.6 relative to paclitaxel,1.1
